Data on 18 compounds can be found in ChEMBL document CHEMBL1155524, “Bis-azaaromatic quaternary ammonium salts as ligands for the blood-brain barrier choline transporter” (Bioorg Med Chem Lett, 2010).

The assay in a line: Binding affinity to blood-brain barrier choline transporter in rat brain assessed as inhibition of [3H]choline uptake. Type of assay: tissue-based. An outline of the steps: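 In situ rat brain perfusion (Takasato method, Allen and Smith modification). Analog co-perfused at a single concentration, with brain uptake of [3H]-choline measured. Ki is the analog concentration inhibiting 50% of [3H]-choline uptake into brain, derived from the single-concentration inhibition. n = 4–6 animals. Ki values compared by ANOVA with Bonferroni multiple comparisons test.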
One may read the Ki as a measure of affinity in units of concentration, obtained from inhibition or displacement. Take `Cc1ccc[n+](CCCCCC[n+]2cccc(C)c2)c1`: the Ki was 26 µM.

Regarding `Cc1ccc[n+](CCCC#Cc2ccccc2C#CCCC[n+]2cccc(C)c2)c1`, the Ki worked out at 319 µM.

Take `Cc1ccc[n+](CCCCCCCC[n+]2cccc(C)c2)c1`: the Ki was 24 µM.

On to `Cc1ccc[n+](CCCC#Cc2cccc(C#CCCC[n+]3cccc(C)c3)c2)c1`, for which the Ki amounted to 140 µM.

As to `Cc1cc(C)c[n+](CCC#Cc2ccc(C#CCC[n+]3cc(C)cc(C)c3)cc2)c1`, the Ki amounted to 7.4 µM.

For the compound `c1ccc2c[n+](CCCCCC[n+]3ccc4ccccc4c3)ccc2c1`, the Ki was 29 µM.

Consider `c1ccc2c[n+](CCCCCCCCCC[n+]3ccc4ccccc4c3)ccc2c1`, for which the Ki came out at 10 µM.

Regarding `Cc1ccc[n+](CCCCCCCCCC[n+]2cccc(C)c2)c1`, the Ki is 22 µM.

In the case of `Cc1ccc[n+](CCC#Cc2ccc(C#CCC[n+]3cccc(C)c3)cc2)c1`, the Ki came out at 15 µM.

`Cc1ccc[n+](CCCCCCCCC[n+]2cccc(C)c2)c1`: the Ki is 30 µM.

For the compound `Cc1cc[n+](CCC#Cc2ccc(C#CCC[n+]3ccc(C)c(C)c3)cc2)cc1C`, the inhibitory constant (Ki) was 8.4 µM.

Regarding `C(#Cc1ccc(C#CCC[n+]2ccc3c(c2)CCCC3)cc1)CC[n+]1ccc2c(c1)CCCC2`, the Ki was 5.4 µM.

As for `Cc1cc[n+](CCC#Cc2ccc(C#CCC[n+]3ccc(C)cc3)cc2)cc1`, the Ki was 8.5 µM.

With `Cc1ccc[n+](CCCCCCCCCCCC[n+]2cccc(C)c2)c1`, the Ki was found to be 36 µM.

`CCCCCCCC[n+]1cccc([C@@H]2CCCN2C)c1`: the Ki is 49 µM.

On to `C[N+](C)(C)CCO` [CHOLINE], for which the Ki is 41 µM.

`c1ccc2c[n+](CCCCCCCCCCCC[n+]3ccc4ccccc4c3)ccc2c1`: the Ki came to 22 µM.

Take `Cc1ccc[n+](CCCCCCCCCCC[n+]2cccc(C)c2)c1`: the Ki worked out at 36 µM.
